# According to ChEMBL document CHEMBL2380298, “Synthesis and antimicrobial activity of novel amphiphilic aromatic amino alcohols” (2013):
# Assays:
# Type in all cases: functional
# [1] = system: Staphylococcus epidermidis; assay: Antimicrobial activity against Staphylococcus epidermidis ATCC 12228 by broth dilution method; conditions: for MIC: Staphylococcus epidermidis, ATCC 12228
# Staphylococcus aureus [2] = assay: Antimicrobial activity against Staphylococcus aureus ATCC 29213 by broth dilution method; conditions: for MIC: Staphylococcus aureus, ATCC 29213
# Staphylococcus aureus [3] = assay: Bactericidal activity against methicillin-resistant Staphylococcus aureus clinical isolate 264 after 24 hrs; conditions: isolate 264, 24 h
# Procedure, shortened: (§1)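 Bactericidal concentration: 0.1 ml from wells at the MIC dilution and the dilutions on either side was streaked onto tryptic soy agar and incubated 24 h. It was taken as the lowest drug concentration giving no growth (100% killing).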
# Staphylococcus aureus [4] = assay: Bactericidal activity against methicillin-resistant Staphylococcus aureus clinical isolate 260 after 24 hrs; conditions: isolate 260, 24 h; procedure, shortened: as §1
# Staphylococcus aureus [5] = assay: Bactericidal activity against methicillin-resistant Staphylococcus aureus clinical isolate 259 after 24 hrs; conditions: isolate 259, 24 h; procedure, shortened: as §1
# Staphylococcus aureus [6] = assay: Bactericidal activity against methicillin-resistant Staphylococcus aureus clinical isolate 257 after 24 hrs; conditions: isolate 257, 24 h; procedure, shortened: as §1
# Staphylococcus aureus [7] = assay: Bactericidal activity against methicillin-resistant Staphylococcus aureus clinical isolate 255 after 24 hrs; conditions: isolate 255, 24 h; procedure, shortened: as §1
# Staphylococcus aureus [8] = assay: Bactericidal activity against methicillin-resistant Staphylococcus aureus clinical isolate 238 after 24 hrs; conditions: isolate 238, 24 h; procedure, shortened: as §1
# Staphylococcus aureus [9] = assay: Bactericidal activity against methicillin-resistant Staphylococcus aureus clinical isolate 237 after 24 hrs; conditions: isolate 237, 24 h; procedure, shortened: as §1
# Staphylococcus aureus [10] = assay: Bactericidal activity against methicillin-resistant Staphylococcus aureus clinical isolate 236 after 24 hrs; conditions: isolate 236, 24 h; procedure, shortened: as §1
# Staphylococcus aureus [11] = assay: Bactericidal activity against methicillin-resistant Staphylococcus aureus clinical isolate 235 after 24 hrs; conditions: isolate 235, 24 h; procedure, shortened: as §1
# Staphylococcus aureus [12] = assay: Bactericidal activity against methicillin-resistant Staphylococcus aureus clinical isolate 232 after 24 hrs; conditions: isolate 232, 24 h; procedure, shortened: as §1
# Staphylococcus aureus [13] = assay: Bactericidal activity against methicillin-resistant Staphylococcus aureus clinical isolate 231 after 24 hrs; conditions: isolate 231, 24 h; procedure, shortened: as §1
# Staphylococcus aureus [14] = assay: Bactericidal activity against methicillin-resistant Staphylococcus aureus clinical isolate 212 after 24 hrs; conditions: isolate 212, 24 h; procedure, shortened: as §1
# Staphylococcus aureus [15] = assay: Bactericidal activity against methicillin-resistant Staphylococcus aureus clinical isolate 176 after 24 hrs; conditions: isolate 176, 24 h; procedure, shortened: as §1
# [16] = system: Staphylococcus epidermidis; assay: Bactericidal activity against Staphylococcus epidermidis ATCC 12228 after 24 hrs; conditions: ATCC 12228, 24 h
# Procedure, shortened: (§2)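 MBC: after MIC determination, 0.1 ml from the MIC well and from two dilutions either side streaked on tryptic soy agar, incubated 24 h; MBC taken as lowest concentration giving no growth (100% kill).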
# Staphylococcus aureus [17] = assay: Bactericidal activity against Staphylococcus aureus ATCC 29213 after 24 hrs; conditions: ATCC 29213, 24 h; procedure, shortened: as §1
# Candida parapsilosis = assay: Antimicrobial activity against Candida parapsilosis ATCC 90030 by broth dilution method; conditions: Lodderomyces parapsilosis
# Nakaseomyces glabratus = assay: Antimicrobial activity against Candida glabrata ATCC 18804 by broth dilution method
# Candida albicans = assay: Antimicrobial activity against Candida albicans ATCC 22019 by broth dilution method
# Candida tropicalis = assay: Antimicrobial activity against Candida tropicalis ATCC 750 by broth dilution method
# Staphylococcus aureus [18] = assay: Antimicrobial activity against methicillin-resistant Staphylococcus aureus clinical isolate by broth dilution method; conditions: for MIC50 / MIC90: Staphylococcus aureus
# Staphylococcus aureus [19] = assay: Antimicrobial activity against methicillin-resistant Staphylococcus aureus clinical isolate 264 by broth dilution method
# Staphylococcus aureus [20] = assay: Antimicrobial activity against methicillin-resistant Staphylococcus aureus clinical isolate 260 by broth dilution method
# Staphylococcus aureus [21] = assay: Antimicrobial activity against methicillin-resistant Staphylococcus aureus clinical isolate 257 by broth dilution method
# Staphylococcus aureus [22] = assay: Antimicrobial activity against methicillin-resistant Staphylococcus aureus clinical isolate 259 by broth dilution method
# Staphylococcus aureus [23] = assay: Antimicrobial activity against methicillin-resistant Staphylococcus aureus clinical isolate 238 by broth dilution method
# Staphylococcus aureus [24] = assay: Antimicrobial activity against methicillin-resistant Staphylococcus aureus clinical isolate 255 by broth dilution method
# Staphylococcus aureus [25] = assay: Antimicrobial activity against methicillin-resistant Staphylococcus aureus clinical isolate 237 by broth dilution method
# Staphylococcus aureus [26] = assay: Antimicrobial activity against methicillin-resistant Staphylococcus aureus clinical isolate 236 by broth dilution method
# Staphylococcus aureus [27] = assay: Antimicrobial activity against methicillin-resistant Staphylococcus aureus clinical isolate 235 by broth dilution method
# Staphylococcus aureus [28] = assay: Antimicrobial activity against methicillin-resistant Staphylococcus aureus clinical isolate 232 by broth dilution method
# Staphylococcus aureus [29] = assay: Antimicrobial activity against methicillin-resistant Staphylococcus aureus clinical isolate 227 by broth dilution method
# Staphylococcus aureus [30] = assay: Antimicrobial activity against methicillin-resistant Staphylococcus aureus clinical isolate 231 by broth dilution method
# Staphylococcus aureus [31] = assay: Antimicrobial activity against methicillin-resistant Staphylococcus aureus clinical isolate 225 by broth dilution method
# Staphylococcus aureus [32] = assay: Antimicrobial activity against methicillin-resistant Staphylococcus aureus clinical isolate 215 by broth dilution method
# Staphylococcus aureus [33] = assay: Antimicrobial activity against methicillin-resistant Staphylococcus aureus clinical isolate 218 by broth dilution method
# Staphylococcus aureus [34] = assay: Antimicrobial activity against methicillin-resistant Staphylococcus aureus clinical isolate 212 by broth dilution method
# Staphylococcus aureus [35] = assay: Antimicrobial activity against methicillin-resistant Staphylococcus aureus clinical isolate 207 by broth dilution method
# Staphylococcus aureus [36] = assay: Antimicrobial activity against methicillin-resistant Staphylococcus aureus clinical isolate 205 by broth dilution method
# Staphylococcus aureus [37] = assay: Antimicrobial activity against methicillin-resistant Staphylococcus aureus clinical isolate 195 by broth dilution method
# Staphylococcus aureus [38] = assay: Antimicrobial activity against methicillin-resistant Staphylococcus aureus clinical isolate 178 by broth dilution method
# Staphylococcus aureus [39] = assay: Antimicrobial activity against methicillin-resistant Staphylococcus aureus clinical isolate 176 by broth dilution method
# Pseudomonas aeruginosa = assay: Antimicrobial activity against Pseudomonas aeruginosa ATCC 27853 by broth dilution method
# Escherichia coli [40] = assay: Antimicrobial activity against Escherichia coli ATCC 11229 by broth dilution method; conditions: for MIC: Escherichia coli, ATCC 11229
# Staphylococcus aureus [41] = assay: Bactericidal activity against methicillin-resistant Staphylococcus aureus clinical isolate 178 after 24 hrs; conditions: isolate 178, 24 h; procedure, shortened: as §1
# Escherichia coli [42] = assay: Bactericidal activity against Escherichia coli ATCC 11229 after 24 hrs; conditions: ATCC 11229, 24 h; procedure, shortened: as §2
compound,measurement,setting,value
CCCCCCCCCCCCOc1ccc(CNC(CO)(CO)CO)cc1.Cl,-logMIC,[1],4.73
same,MIC,[1],8 mg/L
same,MIC,Staphylococcus aureus [2],8 mg/L
same,MBC,Staphylococcus aureus [3],8 mg/L
same,MBC,Staphylococcus aureus [4],4 mg/L
same,MBC,Staphylococcus aureus [5],16 mg/L
same,MBC,Staphylococcus aureus [6],16 mg/L
same,MBC,Staphylococcus aureus [7],16 mg/L
same,MBC,Staphylococcus aureus [8],4 mg/L
same,MBC,Staphylococcus aureus [9],4 mg/L
same,MBC,Staphylococcus aureus [10],8 mg/L
same,MBC,Staphylococcus aureus [11],32 mg/L
same,MBC,Staphylococcus aureus [12],16 mg/L
same,MBC,Staphylococcus aureus [13],4 mg/L
same,MBC,Staphylococcus aureus [14],128 mg/L
same,MBC,Staphylococcus aureus [15],128 mg/L
same,MBC,[16],8 mg/L
same,MBC,Staphylococcus aureus [17],8 mg/L
same,MIC,Candida parapsilosis,4 mg/L
same,MIC,Nakaseomyces glabratus,2 mg/L
same,MIC,Candida albicans,4 mg/L
same,MIC,Candida tropicalis,8 mg/L
same,-logMIC,Staphylococcus aureus [18],4.842
same,MIC50,Staphylococcus aureus [18],4 mg/L
same,MIC90,Staphylococcus aureus [18],8 mg/L
same,MIC,Staphylococcus aureus [19],4 mg/L
same,MIC,Staphylococcus aureus [20],4 mg/L
same,MIC,Staphylococcus aureus [21],16 mg/L
same,MIC,Staphylococcus aureus [22],4 mg/L
same,MIC,Staphylococcus aureus [23],4 mg/L
same,MIC,Staphylococcus aureus [24],4 mg/L
same,MIC,Staphylococcus aureus [25],4 mg/L
same,MIC,Staphylococcus aureus [26],4 mg/L
same,MIC,Staphylococcus aureus [27],4 mg/L
same,MIC,Staphylococcus aureus [28],8 mg/L
same,MIC,Staphylococcus aureus [29],4 mg/L
same,MIC,Staphylococcus aureus [30],4 mg/L
same,MIC,Staphylococcus aureus [31],8 mg/L
same,MIC,Staphylococcus aureus [32],8 mg/L
same,MIC,Staphylococcus aureus [33],4 mg/L
same,MIC,Staphylococcus aureus [34],8 mg/L
same,MIC,Staphylococcus aureus [35],4 mg/L
same,MIC,Staphylococcus aureus [36],8 mg/L
same,MIC,Staphylococcus aureus [37],8 mg/L
same,MIC,Staphylococcus aureus [38],8 mg/L
same,MIC,Staphylococcus aureus [39],8 mg/L
same,MIC,Pseudomonas aeruginosa,> 256 mg/L
same,MIC,Escherichia coli [40],> 256 mg/L
CCCCCCCCCCOc1ccc(CNC(CO)(CO)CO)cc1.Cl,-logMIC,[1],5
same,MIC,[1],4 mg/L
same,-logMIC,Staphylococcus aureus [2],4.7
same,MIC,Staphylococcus aureus [2],8 mg/L
same,MBC,Staphylococcus aureus [3],2 mg/L
same,MBC,Staphylococcus aureus [4],16 mg/L
same,MBC,Staphylococcus aureus [5],4 mg/L
same,MBC,Staphylococcus aureus [6],8 mg/L
same,MBC,Staphylococcus aureus [7],8 mg/L
same,MBC,Staphylococcus aureus [8],8 mg/L
same,MBC,Staphylococcus aureus [9],16 mg/L
same,MBC,Staphylococcus aureus [10],4 mg/L
same,MBC,Staphylococcus aureus [11],4 mg/L
same,MBC,Staphylococcus aureus [12],32 mg/L
same,MBC,Staphylococcus aureus [13],8 mg/L
same,MBC,Staphylococcus aureus [14],128 mg/L
same,MBC,Staphylococcus aureus [41],128 mg/L
same,MBC,Escherichia coli [42],32 mg/L
same,MBC,[16],8 mg/L
same,MBC,Staphylococcus aureus [17],8 mg/L
same,MIC,Candida parapsilosis,8 mg/L
same,MIC,Nakaseomyces glabratus,2 mg/L
same,MIC,Candida albicans,4 mg/L
same,MIC,Candida tropicalis,8 mg/L
same,-logMIC,Staphylococcus aureus [18],4.842
same,MIC50,Staphylococcus aureus [18],8 mg/L
same,MIC90,Staphylococcus aureus [18],8 mg/L
same,MIC,Staphylococcus aureus [19],2 mg/L
same,MIC,Staphylococcus aureus [20],8 mg/L
same,MIC,Staphylococcus aureus [21],4 mg/L
same,MIC,Staphylococcus aureus [22],4 mg/L
same,MIC,Staphylococcus aureus [23],8 mg/L
same,MIC,Staphylococcus aureus [24],4 mg/L
same,MIC,Staphylococcus aureus [25],16 mg/L
same,MIC,Staphylococcus aureus [26],4 mg/L
same,MIC,Staphylococcus aureus [27],4 mg/L
same,MIC,Staphylococcus aureus [28],16 mg/L
same,MIC,Staphylococcus aureus [29],4 mg/L
same,MIC,Staphylococcus aureus [30],8 mg/L
same,MIC,Staphylococcus aureus [31],8 mg/L
same,MIC,Staphylococcus aureus [32],4 mg/L
same,MIC,Staphylococcus aureus [33],4 mg/L
same,MIC,Staphylococcus aureus [34],8 mg/L
same,MIC,Staphylococcus aureus [35],8 mg/L
same,MIC,Staphylococcus aureus [36],8 mg/L
same,MIC,Staphylococcus aureus [37],8 mg/L
same,MIC,Staphylococcus aureus [38],8 mg/L
same,MIC,Staphylococcus aureus [39],8 mg/L
same,MIC,Pseudomonas aeruginosa,16 mg/L
same,-logMIC,Escherichia coli [40],4.1
same,MIC,Escherichia coli [40],32 mg/L
